# From PubChem BioAssay AID624380 (The Scripps Research Institute Molecular Screening Center, 2012)
# Among all 2,300 compounds or so, about 120 (5.2%) were called active. Only a sample is shown. Unmarked numbers belong to inactive results.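 How the source made its calls: active means mean activation above the mean of DMSO-only wells plus 3 SD (cut at about 0.5% in these data); inactive means the rest.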
# Molecular target: Mu-type opioid receptor (Homo sapiens) (UniProt P35372)
# Test: OPRM1 agonists via beta-arrestin recruitment, confirmation, counter-screen for mouse HTR2A agonist project, cell-based, luminescence, single concentration (AID 624380)
# Conditions: U2OS OPRM1 beta-arrestin PathHunter, at 9.3 µM, active compounds read high, DMSO 0%, DAMGO 9.3 µM 100%
# In short: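 Assay system – U2OS cells coexpressing OPRM1 and beta-arrestin with complementary beta-gal fragments · Amount – 1000 cells per well seeded a day ahead · Probe or stimulus – DAMGO reference agonist, 9.3 µM · Times – 3 h at 37 °C exposure, 1 h room-temperature detection · Detection – luminescence from restored beta-galactosidase · Read-out – percent activation scaled between DMSO-only and DAMGO-treated well medians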
# Mu-type opioid receptor (Homo sapiens), sequence (P35372 whole entry, looked up): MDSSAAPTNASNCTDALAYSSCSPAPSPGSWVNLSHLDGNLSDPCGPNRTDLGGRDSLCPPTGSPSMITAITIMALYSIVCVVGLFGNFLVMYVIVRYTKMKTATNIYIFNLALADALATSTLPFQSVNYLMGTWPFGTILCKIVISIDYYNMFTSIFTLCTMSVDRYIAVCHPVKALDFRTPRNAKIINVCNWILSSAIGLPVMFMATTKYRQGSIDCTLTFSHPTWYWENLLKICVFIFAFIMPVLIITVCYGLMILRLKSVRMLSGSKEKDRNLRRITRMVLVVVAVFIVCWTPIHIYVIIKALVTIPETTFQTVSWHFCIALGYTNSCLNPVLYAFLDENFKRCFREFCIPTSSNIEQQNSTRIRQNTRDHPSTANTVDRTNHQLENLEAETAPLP
row,SMILES,activation
1,COc1ccc(-c2nc3cc([N+](=O)[O-])ccc3o2)cc1OC,0.11%
2,Cc1cccnc1C(NC(=O)C1CCN(Cc2ccc(Cl)c(Cl)c2)CC1)c1ccc(Cl)cc1 (centres undefined),-0.69%
3,Nc1c(N(Cc2ccco2)C(=O)c2cccc(F)c2)c(=O)[nH]c(=O)n1Cc1ccccc1,-0.45%
4,O=C(Nc1cccc2cccnc12)c1ccc2sc([C@H]3C[C@H](O)[C@@H](CO)O3)nc2c1,0.15%
5,COC(=O)[C@@]1(Cc2ccc(F)cc2)[C@H]2c3cc(C(=O)N(C)C)n(CCc4c[nH]c5ccc(OC)cc45)c3C[C@H]2CN1C(=O)c1ccccc1,-0.5%
6,O=C(NCCCN1CCN(c2ccccc2F)CC1)C1CCC(=O)N1C1CCCCC1 (centres undefined),-0.51%
7,COCCN(Cc1cc2cc3c(cc2nc1Cl)OCO3)C(=O)c1cccc(C)c1,-0.33%
8,O=C(Cc1ccccc1)n1nc(-c2ccccc2)nc1NCc1ccco1,0.54% (active)
9,OCC1(Cc2ccccc2)CCN(Cc2cc3ccccc3o2)CC1,0.94% (active)
10,CC(C)Oc1ccccc1C(=O)NC(CO)C(=O)O (centres undefined),-0.52%
11,O=C(c1ccco1)N1CCN(CCOc2ccccc2)CC1,-0.48%
12,O=C(Nc1ccc2c(c1)[C@@H]1C[C@@H](CC(=O)N3CCCCC3)O[C@@H](CO)[C@@H]1O2)NC1CCCCC1,-0.54%
13,Cc1ccccc1CSCC(=O)NC(=O)NC(C)(C)C,-0.45%
14,C/C(=N\NC(=O)COc1c(C)cccc1C)c1cccs1,-0.05%
15,Cc1cccc(CN2CCN(C3CN(Cc4ccccc4)S(=O)(=O)C3)CC2)c1 (centres undefined),-0.55%
16,CS(=O)(=O)c1ccc2nc(NC(=O)C3CCCCC3)sc2c1,-0.72%
17,Cc1ccc(CN2CCN(c3ncccn3)CC2)c(C)c1,-0.26%
18,C=C1C(=O)OC2C1CCC(C)=CCCC1(C)OC21 (centres undefined),-0.63%
19,Cc1ccc(NC(=O)CSc2nnc(COc3ccccc3C)o2)cc1,-0.2%
20,N#Cc1c(NC(=O)CCCl)sc2c1CCCCC2,-0.23%
21,Nc1cc(C(=O)N2CCN(c3ccccc3Cl)CC2)ccc1N1CC2CC(C1)c1cccc(=O)n1C2 (centres undefined),-0.61%
22,COC(=O)CC(=O)N1CCN(c2ccc(Cl)c(Cl)c2)CC1,-0.63%
23,Fc1ccc2[nH]c3c(N4CCSCC4)ncnc3c2c1,1.59% (active)
24,COc1ccccc1Nc1nnc(SC(C)C(=O)NC2CC2)s1 (centres undefined),-0.47%
